According to ChEMBL document CHEMBL1129516, “Design, synthesis, and biological activities of cyclic lactam peptide analogues of dynorphine A(1-11)-NH2” (J Med Chem, 1996):

Columns and labels:
Mu-type opioid receptor = Mu-type opioid receptor (Cavia porcellus, UniProt P97266); test: Inhibition of [3H]DAMGO binding to Opioid receptor mu 1 of guinea pig brain membrane homogenates
[1] = target: Kappa-type opioid receptor (Cavia porcellus, UniProt P41144); test: Inhibition of [3H]U-69593 binding to Opioid receptor kappa 1 of plasma membrane homogenates of guinea pig brain; type: cell-free
Cavia porcellus = species on record: Cavia porcellus; test: Ability to inhibit the electrically evoked contraction of the guinea pig ileum; type: functional, organism-based
Summary of the method: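 Longitudinal muscle-myenteric plexus strips from male Hartley guinea pigs (250-500 g) in 37 °C oxygenated Krebs, 1 g tension, transmural stimulation 0.1 Hz, 0.4-ms supramaximal pulses. At least four tissues; IC50 by Hill equation fit.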

[2] = tested on: Kappa opioid receptor (Cavia porcellus); test: Central (GPB) and Peripheral (GPI) Nervous Systems Selectivity at kappa Opioid Receptor
[3] = Relative binding to mu and kappa opioid receptors (ratio of IC50)
[4] = Relative binding to delta and kappa opioid receptors (ratio of IC50)

Sequence of Mu-type opioid receptor (P97266 whole entry): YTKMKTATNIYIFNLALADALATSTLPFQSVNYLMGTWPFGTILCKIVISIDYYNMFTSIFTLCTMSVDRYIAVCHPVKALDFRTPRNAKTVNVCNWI
Sequence of Kappa-type opioid receptor (P41144 whole entry): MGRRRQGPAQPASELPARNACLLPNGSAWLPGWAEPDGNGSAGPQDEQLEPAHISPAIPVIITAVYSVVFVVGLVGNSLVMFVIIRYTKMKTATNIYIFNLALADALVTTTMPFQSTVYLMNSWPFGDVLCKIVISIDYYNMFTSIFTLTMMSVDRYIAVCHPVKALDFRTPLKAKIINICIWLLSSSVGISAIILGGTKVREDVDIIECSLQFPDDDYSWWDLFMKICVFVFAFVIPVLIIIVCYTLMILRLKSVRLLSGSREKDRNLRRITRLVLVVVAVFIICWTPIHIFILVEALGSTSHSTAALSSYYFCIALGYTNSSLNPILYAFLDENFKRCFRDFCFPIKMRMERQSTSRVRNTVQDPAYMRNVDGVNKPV

For `CC[C@H](C)[C@H](NC(=O)[C@H](CCCCN)NC(=O)[C@H](CCCNC(=N)N)NC(=O)[C@H](CC(C)C)NC(=O)[C@H](Cc1ccccc1)NC(=O)[C@@H](CC(=O)O)NC(=O)CNC(=O)[C@@H](N)Cc1ccc(O)cc1)C(=O)N[C@@H](CCCNC(=N)N)C(=O)N1CCC[C@H]1C(=O)N[C@@H](CCCCN)C(N)=O`, the IC50 (Mu-type opioid receptor) was 660 nM and the IC50 [1] was 47 nM.

`CC[C@@H](C)[C@H]1NC(=O)[C@H](CCCNC(=N)N)NC(=O)[C@@H](CCCNC(=N)N)NC(=O)[C@H](NC(=O)[C@@H](Cc2ccccc2)NC(=O)CNC(=O)CNC(=O)[C@H](N)Cc2ccc(O)cc2)CCCCNC(=O)C[C@@H](C(=O)N2CCC[C@H]2C(=O)N[C@H](CCCCN)C(N)=O)NC1=O` gave an IC50 (Mu-type opioid receptor) of 12 nM, an IC50 [1] of 6.6 nM and an IC50 (Cavia porcellus) of 2500 nM.

In the case of `CC[C@H](C)[C@H](NC(=O)[C@H](CCCCN)NC(=O)[C@H](CCCN=C(N)N)NC(=O)[C@H](CC(C)C)NC(=O)[C@H](Cc1ccccc1)NC(=O)[C@H](CC(=O)O)NC(=O)CNC(=O)[C@@H](N)Cc1ccc(O)cc1)C(=O)N[C@@H](CCCN=C(N)N)C(=O)N1CCC[C@@H]1C(=O)N[C@H](CCCCN)C(N)=O`, the Ratio [2] is reported as 72 Ratio, the Selectivity [3] is reported as 7 Ratio and the Selectivity [4] is reported as 9.5 Ratio.

In the case of `CC[C@@H](C)[C@H]1NC(=O)[C@H](CCCN=C(N)N)NC(=O)[C@@H](CCCN=C(N)N)NC(=O)[C@H](NC(=O)[C@@H](Cc2ccccc2)NC(=O)CNC(=O)CNC(=O)[C@H](N)Cc2ccc(O)cc2)CCCCNC(=O)C[C@H](C(=O)N2CCC[C@H]2C(=O)N[C@H](CCCCN)C(N)=O)NC1=O`, the IC50 (Mu-type opioid receptor) is reported as 120 nM, the IC50 [1] is reported as 100 nM and the IC50 (Cavia porcellus) is reported as 9300 nM.

Work on `CC[C@H](C)[C@H](NC(=O)[C@H](CCCN=C(N)N)NC(=O)[C@@H]1CCCCNC(=O)C[C@@H](NC(=O)[C@@H](N)Cc2ccc(O)cc2)C(=O)NCC(=O)N[C@H](Cc2ccccc2)C(=O)N[C@@H](CC(C)C)C(=O)N1)C(=O)N[C@@H](CCCN=C(N)N)C(=O)N1CCC[C@@H]1C(=O)N[C@H](CCCCN)C(N)=O` yielded a Ratio [2] of 160 Ratio, a Selectivity [3] of 29.8 Ratio and a Selectivity [4] of 9.1 Ratio.

Molecule `CC[C@H](C)[C@H](NC(=O)[C@H](CCCCN)NC(=O)[C@H](CCCN=C(N)N)NC(=O)[C@H](CC(C)C)NC(=O)[C@H](Cc1ccccc1)NC(=O)[C@@H](CC(=O)O)NC(=O)CNC(=O)[C@@H](N)Cc1ccc(O)cc1)C(=O)N[C@@H](CCCN=C(N)N)C(=O)N1CCC[C@@H]1C(=O)N[C@H](CCCCN)C(N)=O` has a Ratio [2] of 110 Ratio, a Selectivity [3] of 14 Ratio and a Selectivity [4] of 19 Ratio.

With `CC[C@H](C)[C@H](NC(=O)[C@H](CCCN=C(N)N)NC(=O)[C@H](CCCCN)NC(=O)[C@H](CC(C)C)NC(=O)[C@H](Cc1ccccc1)NC(=O)CNC(=O)[C@H](CC(=O)O)NC(=O)[C@@H](N)Cc1ccc(O)cc1)C(=O)N[C@@H](CCCN=C(N)N)C(=O)N1CCC[C@H]1C(=O)N[C@@H](CCCCN)C(N)=O` the IC50 (Cavia porcellus) was 14.2 nM.

Molecule `CC[C@H](C)[C@H](NC(=O)[C@H](CCCCN)NC(=O)[C@H](CCCNC(=N)N)NC(=O)[C@H](CC(C)C)NC(=O)[C@H](Cc1ccccc1)NC(=O)[C@H](CC(=O)O)NC(=O)CNC(=O)[C@@H](N)Cc1ccc(O)cc1)C(=O)N[C@@H](CCCNC(=N)N)C(=O)N1CCC[C@H]1C(=O)N[C@@H](CCCCN)C(N)=O` has an IC50 (Mu-type opioid receptor) of 1320 nM and an IC50 [1] of 190 nM.

Molecule `CC[C@H](C)[C@H](NC(=O)[C@H]1CCCCNC(=O)C[C@H](NC(=O)CNC(=O)[C@@H](N)Cc2ccc(O)cc2)C(=O)N[C@H](Cc2ccccc2)C(=O)N[C@@H](CC(C)C)C(=O)N[C@H](CCCN=C(N)N)C(=O)N1)C(=O)N[C@@H](CCCN=C(N)N)C(=O)N1CCC[C@@H]1C(=O)N[C@H](CCCCN)C(N)=O` has an IC50 (Mu-type opioid receptor) of 310 nM, an IC50 [1] of 4.9 nM and an IC50 (Cavia porcellus) of 600 nM.

For `CC[C@H](C)[C@H](NC(=O)[C@H](CCCNC(=N)N)NC(=O)[C@H](CCCCN)NC(=O)[C@H](CC(C)C)NC(=O)[C@H](Cc1ccccc1)NC(=O)CNC(=O)[C@H](CC(=O)O)NC(=O)[C@@H](N)Cc1ccc(O)cc1)C(=O)N[C@@H](CCCNC(=N)N)C(=O)N1CCC[C@H]1C(=O)N[C@@H](CCCCN)C(N)=O`, the IC50 (Mu-type opioid receptor) was 0.08 nM and the IC50 [1] was 1.5 nM.

Work on `CC[C@H](C)[C@H](NC(=O)[C@H]1CCCCNC(=O)C[C@@H](NC(=O)CNC(=O)[C@@H](N)Cc2ccc(O)cc2)C(=O)N[C@H](Cc2ccccc2)C(=O)N[C@@H](CC(C)C)C(=O)N[C@H](CCCN=C(N)N)C(=O)N1)C(=O)N[C@@H](CCCN=C(N)N)C(=O)N1CCC[C@@H]1C(=O)N[C@H](CCCCN)C(N)=O` yielded an IC50 (Mu-type opioid receptor) of 740 nM, an IC50 [1] of 25 nM and an IC50 (Cavia porcellus) of 1500 nM.

Work on `CC[C@H](C)[C@H](NC(=O)[C@H](CCCCN)NC(=O)[C@H](CCCN=C(N)N)NC(=O)[C@H](CC(C)C)NC(=O)[C@H](Cc1ccccc1)NC(=O)[C@@H](CC(=O)O)NC(=O)CNC(=O)[C@@H](N)Cc1ccc(O)cc1)C(=O)N[C@@H](CCCN=C(N)N)C(=O)N1CCC[C@H]1C(=O)N[C@@H](CCCCN)C(N)=O` yielded an IC50 (Cavia porcellus) of 4900 nM.

`CC[C@H](C)[C@H](NC(=O)[C@H](CCCNC(=N)N)NC(=O)[C@@H]1CCCCNC(=O)C[C@H](NC(=O)[C@@H](N)Cc2ccc(O)cc2)C(=O)NCC(=O)N[C@@H](Cc2ccccc2)C(=O)N[C@@H](CC(C)C)C(=O)N1)C(=O)N[C@@H](CCCNC(=N)N)C(=O)N1CCC[C@H]1C(=O)N[C@@H](CCCCN)C(N)=O` showed an IC50 (Mu-type opioid receptor) of 3.4 nM and an IC50 [1] of 110 nM.

Molecule `CC[C@H](C)[C@H](NC(=O)[C@H](CCCN=C(N)N)NC(=O)[C@@H]1CCCCNC(=O)C[C@H](NC(=O)[C@@H](N)Cc2ccc(O)cc2)C(=O)NCC(=O)N[C@@H](Cc2ccccc2)C(=O)N[C@@H](CC(C)C)C(=O)N1)C(=O)N[C@@H](CCCN=C(N)N)C(=O)N1CCC[C@H]1C(=O)N[C@@H](CCCCN)C(N)=O` has an IC50 (Cavia porcellus) of 610 nM.

For `CC[C@H](C)[C@H](NC(=O)[C@H](CCCN=C(N)N)NC(=O)[C@@H]1CCCCNC(=O)C[C@@H](NC(=O)[C@@H](N)Cc2ccc(O)cc2)C(=O)NCC(=O)N[C@@H](Cc2ccccc2)C(=O)N[C@@H](CC(C)C)C(=O)N1)C(=O)N[C@@H](CCCN=C(N)N)C(=O)N1CCC[C@H]1C(=O)N[C@@H](CCCCN)C(N)=O`, the IC50 (Cavia porcellus) was 16000 nM.

Work on `CC[C@H](C)[C@H](NC(=O)[C@H](CCCNC(=N)N)NC(=O)[C@H](CCCNC(=N)N)NC(=O)[C@H](CCCCN)NC(=O)[C@H](Cc1ccccc1)NC(=O)CNC(=O)CNC(=O)[C@@H](N)Cc1ccc(O)cc1)C(=O)N[C@H](CC(=O)O)C(=O)N1CCC[C@H]1C(=O)N[C@@H](CCCCN)C(N)=O` yielded an IC50 (Mu-type opioid receptor) of 555 nM and an IC50 [1] of 17.5 nM.

`CC[C@H](C)[C@H](NC(=O)[C@H](CCCN=C(N)N)NC(=O)[C@H](CCCN=C(N)N)NC(=O)[C@H](CCCCN)NC(=O)[C@H](Cc1ccccc1)NC(=O)CNC(=O)CNC(=O)[C@@H](N)Cc1ccc(O)cc1)C(=O)N[C@H](CC(=O)O)C(=O)N1CCC[C@H]1C(=O)N[C@@H](CCCCN)C(N)=O` showed an IC50 (Cavia porcellus) of 4160 nM.

Work on `CC[C@H](C)[C@H](NC(=O)[C@H](CCCN=C(N)N)NC(=O)[C@@H]1CCCCNC(=O)C[C@H](NC(=O)[C@@H](N)Cc2ccc(O)cc2)C(=O)NCC(=O)N[C@H](Cc2ccccc2)C(=O)N[C@@H](CC(C)C)C(=O)N1)C(=O)N[C@@H](CCCN=C(N)N)C(=O)N1CCC[C@@H]1C(=O)N[C@H](CCCCN)C(N)=O` yielded a Ratio [2] of 5.6 Ratio, a Selectivity [3] of 0.03 Ratio and a Selectivity [4] of 0.11 Ratio.

With `CC[C@H](C)[C@H](NC(=O)[C@H](CCCCN)NC(=O)[C@H](CCCN=C(N)N)NC(=O)[C@H](CC(C)C)NC(=O)[C@H](Cc1ccccc1)NC(=O)[C@H](CC(=O)O)NC(=O)CNC(=O)[C@@H](N)Cc1ccc(O)cc1)C(=O)N[C@@H](CCCN=C(N)N)C(=O)N1CCC[C@H]1C(=O)N[C@@H](CCCCN)C(N)=O` the IC50 (Cavia porcellus) was 13300 nM.

With `CC[C@H](C)[C@H](NC(=O)[C@H](CCCNC(=N)N)NC(=O)[C@@H]1CCCCNC(=O)C[C@@H](NC(=O)[C@@H](N)Cc2ccc(O)cc2)C(=O)NCC(=O)N[C@@H](Cc2ccccc2)C(=O)N[C@@H](CC(C)C)C(=O)N1)C(=O)N[C@@H](CCCNC(=N)N)C(=O)N1CCC[C@H]1C(=O)N[C@@H](CCCCN)C(N)=O` the IC50 (Mu-type opioid receptor) was 2980 nM and the IC50 [1] was 100 nM.

`CC[C@H](C)[C@H](NC(=O)[C@H](CCCN=C(N)N)NC(=O)[C@H](CCCN=C(N)N)NC(=O)[C@H](CCCCN)NC(=O)[C@H](Cc1ccccc1)NC(=O)CNC(=O)CNC(=O)[C@@H](N)Cc1ccc(O)cc1)C(=O)N[C@@H](CC(=O)O)C(=O)N1CCC[C@H]1C(=O)N[C@@H](CCCCN)C(N)=O` gave an IC50 (Mu-type opioid receptor) of 400 nM and an IC50 [1] of 35 nM.
